# MBD2 inh: inhibitors of human MBD2 binding to methylated oligonucleotide. inhibition, % at 4.4 µM. 370,000 tested, 0.31% active. TR-FRET. Q9UBB5; in the data active = inhibition above about 13%
# RBBP9 inh: inhibitors of human serine hydrolase RBBP9; O75884; recombinant RBBP9, FP-Rh probe fluorescence polarization; inhibition, % at 7.94 µM; 220,000 tested, 0.2% active;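 active = inhibition above the campaign mean of all tested compounds plus 3 SD, cut at about 14% in these data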;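 note: plate controls were DMSO wells with RBBP9 for no effect and wells lacking RBBP9 protein for full effect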
#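 System: RBBP9 protein / Quantity: 2.5 µM RBBP9 dispensing solution, before mixing / Also added: Serine-hydrolase probe FP-Rh, 375 nM pre-mixing / Dosing: 7.94 µM single dose, 0.794% DMSO / Timing: enzyme-compound preincubation 30 min, then probe labeling 45 min, 25 °C / Signal: FP readout at 525/598 nm / Controls: DMSO-treated enzyme wells and wells lacking RBBP9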
# LEDGF integ inh: blocks HIV-1 LEDGF/p75-dependent DNA integration; 370,000 tested, 0.64% active; inhibition, % at 3.7 µM; TR-FRET IN-LEDGF/p75 DNA integration, Eu/Cy5;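 active = inhibition above the screen-wide mean plus 3 SD, cut at about 13% in these data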;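 note: signal is the Cy5 over europium emission ratio at 671 and 618 nm; 0% = plate median of compound wells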
# UHRF1 binding: human UHRF1 methylated DNA binding inhibitors; 370,000 tested, 0.75% active; inhibition, % at 4.4 µM; Q96T88; UHRF1 binding to methylated oligo, TR-FRET; AID 687016; in the data active = inhibition above about 21%;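 note: UHRF1 SRA domain binding a hemimethylated CpG hairpin DNA probe; 0% = median of test compound wells and 100% = reference inhibitor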
# ABHD5-PLIN5 inh: blocks binding of human ABHD5 to perilipin-5. inhibition, % at 4 µM. Split G. princeps luciferase complementation, luminescence, 4 h. 360,000 tested, 0.78% active;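 active = inhibition above the mean inhibition across every tested compound plus 3 SD, cut at about 22% in these data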;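 note: 0% = DMSO only wells and the 100% control is not disclosed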
# PRMT1 inh: inhibitors of human PRMT1; inhibition, % at 2.79 µM; 370,000 tested, 1.3% active; Q99873; recombinant PRMT1, activity-based probe fluorescence polarization;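 active = inhibition above about 21% made by adding two undisclosed values, limit read from the data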
# Target sequence (Q99873 whole entry, looked up): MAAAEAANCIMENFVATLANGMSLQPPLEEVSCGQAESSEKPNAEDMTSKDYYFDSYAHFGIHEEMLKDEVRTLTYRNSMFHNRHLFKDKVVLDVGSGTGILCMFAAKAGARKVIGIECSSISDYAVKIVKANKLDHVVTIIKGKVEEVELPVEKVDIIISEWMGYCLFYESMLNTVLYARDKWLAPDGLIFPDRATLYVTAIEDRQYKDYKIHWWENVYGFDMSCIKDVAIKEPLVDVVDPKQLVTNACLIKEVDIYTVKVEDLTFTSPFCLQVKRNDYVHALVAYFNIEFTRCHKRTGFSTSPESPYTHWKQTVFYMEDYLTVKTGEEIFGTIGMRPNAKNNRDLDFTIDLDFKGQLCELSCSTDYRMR
# PRMT1 confirm: PRMT1 (human) inhibition, FP confirmation; shares compounds with PRMT1 inh; AID 687036; inhibition, % at 2.79 µM; recombinant His-PRMT1, activity-based probe fluorescence polarization; 3,300 tested, 42% active;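 active = mean inhibition across replicates above the hit cutoff derived for the earlier primary screen, cut at about 22% in these data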
# * marks the source's active call; other numbers are inactive results; / = no result shown. In the library only some 3.1% were active in any assay of this set; here they are far more common.
SMILES,MBD2 inh,RBBP9 inh,LEDGF integ inh,UHRF1 binding,ABHD5-PLIN5 inh,PRMT1 inh,PRMT1 confirm
C#CCNc1cccc2c1S(=O)(=O)N[C@H](C)CO2,8,/,-2,19,/,1,/
C[n+]1c2n(c3ccccc31)N=C(c1ccc(-c3ccccc3)cc1)CS2,1,-6,1,-46,12,5,/
CCCn1nc(C(=O)Nc2nc3ccccc3[nH]2)c2ccccc2c1=O,2,-14,2,-7,-2,-1,/
CCOC(=O)c1csc(NC(=O)C2CCCN(S(=O)(=O)c3ccccc3[N+](=O)[O-])C2)n1 (stereo not drawn),1,/,2,2,/,5,/
Cc1sc(NC(=O)c2ccccc2)c(C(=O)c2ccccc2)c1C,0,-5,2,-2,-12,30*,8
CC(=NNC(=S)N1CC2CCC(CC2)C1)c1ccccn1,1,/,-4,-12,-9,37*,-3
COC(=O)[C@H]1C[C@@]2(N3CCCCC3)c3ccccc3N(C(=O)OC(C)(C)C)[C@H]2N1C(=O)OC(C)(C)C,-3,/,3,-1,/,-2,/
COc1ccc(C(=O)NCc2nnc(SCC(=O)c3ccccc3)o2)cc1,-5,/,0,-1,-7,-6,/
CC(=Nc1ccccc1)c1sc2ccccc2c1O,-4,2,0,-3,-3,33*,32*
COc1ccccc1C(=O)n1ccc2ccc(-c3ccc4ccn(Cc5ccccc5)c4c3)cc21,-2,/,-1,-3,/,2,/
COc1cc(OC)cc(C(=O)NCCN2C(=O)C3C4C=CC(C4)C3C2=O)c1 (stereo not drawn),-5,/,0,2,/,0,/
Cc1cc2c(c(=O)o1)C(c1cccs1)C(C#N)=C(N)O2 (stereo not drawn),-6,-2,-1,-2,5,0,/
Cn1c(SCc2ccc(C(C)(C)C)cc2)nnc1-c1ccco1,-2,/,2,-2,/,1,/
Cc1[nH]c2ccccc2c1CC(=O)Nc1ccc(Nc2cccnc2)c(-c2ccc(Cl)c(Cl)c2)c1,-1,/,-1,-3,/,2,/
COc1nc(N)c(S(=O)(=O)c2ccccc2C)cc1C#N,2,-5,3,-2,-15,-2,/
CCOC(=O)c1cccc(NC(=O)c2cc3ccccc3o2)c1,5,/,5,-2,1,-6,/
COC(CNC(=O)CCc1c(C)nc2c(c(C)nn2-c2ccc(C)cc2)c1C)OC,3,/,0,2,-1,-1,/
CCC(C)(C)n1nnnc1C(c1ccc(O)c(OC)c1)N1CCN(c2nc3ccccc3s2)CC1 (stereo not drawn),1,0,2,-1,17,36*,36*
Oc1ccccc1C(=S)N1CCCCC1,0,1,1,1,-6,36*,20
COc1ccc(CCNC2CC(=O)N(CCc3ccc(OC)c(OC)c3)C2=O)cc1OC (stereo not drawn),-3,0,-2,-3,5,54*,1
O=S(NC1CCCCC1)C12CC3CC(CC(C3)C1)C2 (stereo not drawn),-4,-4,0,7,-7,100*,-2
CC1CC1C(=O)Nc1nc(-c2cccs2)c(-c2cccs2)s1 (stereo not drawn),9,-4,4,3,-9,27*,9
Cc1ccsc1C(=O)NNC(=O)c1ccncc1,6,/,1,0,-1,31*,1
Cc1ccc(C)c(NC(=O)CSc2sc3c(O)cc(=O)[nH]c3c2C#N)c1,1,/,3,15,-9,55*,7
CCc1c(O)nc(SCC(=O)Nc2ccc(Br)cc2)n(-c2ccc(C)cc2)c1=O,3,/,-3,3,-7,45*,33*
C[C@@H]1CN(c2ccc(N3CCN(C(=O)OC(C)(C)C)C[C@@H]3C)cc2C#N)C[C@H](C)O1,0,/,3,3,/,-2,/
CC1(C)Oc2ccc(C(=O)NC3CCCC3)cc2NC1=O,-2,/,2,0,/,-1,/

# Source: PubChem
